Assay results published in ChEMBL document CHEMBL5674865, “BRD4 associates with p53 in DNMT3A-mutated leukemia cells and is implicated in apoptosis by the bromodomain inhibitor JQ1” (Cancer Med, 2013).
pIC50: −log10 of the molar value. Active and inactive are the calls of the source. The rule behind the calls is not given here.

Legend:
OCI-AML-3 [1] = assay: Induction of DNA damage in human OCI-AML-3 cells harbouring DNMT3A-R882C and NPM1c mutants co-expressing wild-type p53 at 0.25 uM assessed as induction of gammaH2AX incubated for 24 hrs in combination with 10 uM KU60019 by immunolabeling method; format: functional, cell-based
Summary of the method: (§1)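 OCI-AML3 cells treated 24 h with 0.25 µmol/L JQ1, alone or with 10 µmol/L KU60019, […] caffeine or 1 µmol/L NU7026 added together. Cells cytospun, fixed in 4% paraformaldehyde and permeabilized with 0.2% Triton X-100. Stained with anti-γH2AX (1:500) and anti-53BP1 (1:1000) for 1 h at RT, then fluorescent secondaries and DAPI. Pan-nuclear γH2AX cells and 53BP1 foci scored by microscopy. Three experiments.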

OCI-AML-3 [2] = assay: Antiproliferative activity against human OCI-AML-3 cells harbouring DNMT3A-R882C and NPM1c mutants co-expressing wild-type p53 at 1 to 5 uM assessed as decrease in cell viability after 72 hrs by WST-1 assay; format: functional, cell-based; conditions: dose 1-5 µM
Summary of the method: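 OCI-AML3 cells (DNMT3A-R882, NPM1c, p53 wild-type) in RPMI 1640 with 10% FCS, L-glutamine, penicillin and streptomycin. Cells plated at 2 × 10^4 per well and exposed for 72 h; DMSO stocks diluted in PBS. WST-1 added and absorbance read at 450 nm 2–4 h later. Viability taken relative to untreated cells (100%). Three experiments in triplicate, mean ± SEM.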

OCI-AML-3 [3] = assay: Antiproliferative activity against human OCI-AML-3 cells harbouring DNMT3A-R882C and NPM1c mutants co-expressing wild-type p53 at 0.25 uM assessed as decrease in cell viability in combination of 5 to 50 nM daunorubicin after 72 hrs by WST-1 assay; format: functional, cell-based
Summary of the method: (§2)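 WST-1 viability of OCI-AML3 combinations. 20,000 cells per well treated with 0.25 µmol/L JQ1 plus the partner compound (Nutlin-3 0–2 µmol/L or 1–5 µmol/L; TSA 20 nmol/L; vorinostat 0.625 µmol/L; sodium butyrate 0.5 mmol/L; daunorubicin 0–50 nmol/L), applied together for 72 h. Read at 450 nm and expressed as % of untreated. Three experiments run in triplicate.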

OCI-AML-3 [4] = assay: Antiproliferative activity against human OCI-AML-3 cells harbouring DNMT3A-R882C and NPM1c mutants co-expressing wild-type p53 at 0.25 uM assessed as decrease in cell viability after 96 hrs by trypan blue assay; format: functional, cell-based
Summary of the method: (§3)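 OCI-AML3 growth curves. 80,000 cells per well in medium with or without 0.25 µmol/L JQ1. Viable cells counted by trypan blue exclusion every 24 h up to 96 h.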

OCI-AML-3 [5] = assay: Antiproliferative activity against human OCI-AML-3 cells harbouring DNMT3A-R882C and NPM1c mutants co-expressing wild-type p53 at 0.25 uM assessed as decrease in cell viability in combination of 0.625 uM vorinostat after 72 hrs by WST-1 assay; format: functional, cell-based; summary of the method: as §2
OCI-AML-3 [6] = assay: Induction of apoptosis in human OCI-AML-3 cells harbouring DNMT3A-R882C and NPM1c mutants co-expressing wild-type p53 at 0.25 uM assessed as activation of caspase 8 measured after 24 hrs by Caspase-Glo 8 assay; format: functional, cell-based
Summary of the method: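 Caspase-Glo 8 luminescence assay. OCI-AML3 cells plated at 20,000 per well and treated with 0.25 µmol/L JQ1 for 24 h. BI-2536 at 1 µmol/L used as positive control.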

OCI-AML-3 [7] = assay: Induction of DNA damage in human OCI-AML-3 cells harbouring DNMT3A-R882C and NPM1c mutants co-expressing wild-type p53 at 0.25 uM assessed as increase in pan-nuclear gammaH2AX foci incubated for 24 hrs by immunolabeling method; format: functional, cell-based; summary of the method: as §1
Raji [8] = assay: Antiproliferative activity against human Raji cells assessed as decrease in cell viability after 96 hrs by WST-1 assay; format: functional, cell-based
Summary of the method: (§4)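 WST-1 viability assay. 2 × 10^4 cells per well with compound, incubated for the indicated times, read at 450 nm 2–4 h after WST-1 addition. Viability is given as % of untreated cells by optical density. Compounds are dissolved in DMSO and diluted in PBS.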

OCI-AML-3 [9] = assay: Antiproliferative activity against human OCI-AML-3 cells harbouring DNMT3A-R882C and NPM1c mutants co-expressing wild-type p53 assessed as decrease in cell viability after 96 hrs by WST-1 assay; format: functional, cell-based; summary of the method: as §4
OCI-AML-3 [10] = assay: Induction of apoptosis in human OCI-AML-3 cells harbouring DNMT3A-R882C and NPM1c mutants co-expressing wild-type p53 at 0.25 uM measured after 24 hrs by Annexin V/PI staining based flow cytometry method; format: functional, cell-based
Summary of the method: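 OCI-AML3 cells treated for 24 h with 0.25 µmol/L JQ1, Nutlin-3 or both. Stained with annexin V and propidium iodide and analyzed by flow cytometry. Quadrant analysis of apoptotic populations.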

OCI-AML-3 [11] = assay: Antiproliferative activity against human OCI-AML-3 cells harbouring DNMT3A-R882C and NPM1c mutants co-expressing wild-type p53 at 0.25 uM assessed as decrease in cell viability in combination of 20 nM trichostatin A after 72 hrs by WST-1 assay; format: functional, cell-based; summary of the method: as §2
OCI-AML-3 [12] = assay: Induction of apoptosis in human OCI-AML-3 cells harbouring DNMT3A-R882C and NPM1c mutants co-expressing wild-type p53 at 0.25 uM assessed as activation of caspase 3/7 measured at 4 hrs by Caspase-Glo 3/7 assay; format: functional, cell-based
Summary of the method: (§5)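 Caspase-Glo 3/7 luminescence assay. OCI-AML3, Raji or K562 cells plated at 20,000 per well and treated with 0.25 µmol/L JQ1, with or without 20 nmol/L TSA. Luminescence read at 2, 4 or 24 h.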

OCI-AML-3 [13] = assay: Induction of apoptosis in human OCI-AML-3 cells harbouring DNMT3A-R882C and NPM1c mutants co-expressing wild-type p53 at 0.25 uM assessed as activation of caspase 3/7 measured after 24 hrs by Caspase-Glo 3/7 assay; format: functional, cell-based; summary of the method: as §5
K562 [14] = assay: Induction of apoptosis in human K562 cells at 0.25 uM assessed as activation of caspase 3/7 measured after 24 hrs by Caspase-Glo 3/7 assay; format: functional, cell-based; summary of the method: as §5
OCI-AML-3 [15] = assay: Induction of DNA damage in human OCI-AML-3 cells harbouring DNMT3A-R882C and NPM1c mutants co-expressing wild-type p53 at 0.25 uM assessed as increase in pyknotic nuclei incubated for 48 hrs by DAPI staining method; format: functional
Summary of the method: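 OCI-AML3 cells treated with 0.25 µmol/L JQ1 for 48 h, cytospun and fixed. DAPI-stained nuclei examined by fluorescence microscopy and the percentage of pyknotic nuclei scored.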

OCI-AML-3 [16] = assay: Antiproliferative activity against human OCI-AML-3 cells harbouring DNMT3A-R882C and NPM1c mutants co-expressing wild-type p53 at 1 uM assessed as decrease in cell viability after 96 hrs by WST-1 assay; format: functional, cell-based; summary of the method: as §4
OCI-AML-3 [17] = assay: Antiproliferative activity against human OCI-AML-3 cells harbouring DNMT3A-R882C and NPM1c mutants co-expressing wild-type p53 at 0.25 uM assessed as cell death after 96 hrs by trypan blue assay; format: functional, cell-based; summary of the method: as §3
OCI-AML-3 [18] = assay: Induction of DNA damage in human OCI-AML-3 cells harbouring DNMT3A-R882C and NPM1c mutants co-expressing wild-type p53 at 0.25 uM assessed as induction of gammaH2AX incubated for 24 hrs in combination with 1 uM NU7026 by immunolabeling method; format: functional, cell-based; summary of the method: as §1
OCI-AML-3 [19] = assay: Induction of apoptosis in human OCI-AML-3 cells harbouring DNMT3A-R882C and NPM1c mutants co-expressing wild-type p53 at 0.25 uM assessed as activation of caspase 3/7 measured in combination of 20 nM trichostatin A after 24 hrs by Caspase-Glo 3/7 assay; format: functional, cell-based; summary of the method: as §5
OCI-AML-3 [20] = assay: Induction of DNA damage in human OCI-AML-3 cells harbouring DNMT3A-R882C and NPM1c mutants co-expressing wild-type p53 at 0.25 uM assessed as increase in 53BP1 foci incubated for 24 hrs by immunolabeling method; format: functional, cell-based; summary of the method: as §1
OCI-AML-3 [21] = assay: Induction of apoptosis in human OCI-AML-3 cells harbouring DNMT3A-R882C and NPM1c mutants co-expressing wild-type p53 at 0.25 uM assessed as activation of caspase 3/7 measured at 2 hrs by Caspase-Glo 3/7 assay; format: functional, cell-based; summary of the method: as §5
OCI-AML-3 [22] = assay: Antiproliferative activity against human OCI-AML-3 cells harbouring DNMT3A-R882C and NPM1c mutants co-expressing wild-type p53 at 0.25 uM assessed as decrease in cell viability in combination of 0.5 mM sodium butyrate after 72 hrs by WST-1 assay; format: functional, cell-based; summary of the method: as §2
OCI-AML-3 [23] = assay: Induction of DNA damage in human OCI-AML-3 cells harbouring DNMT3A-R882C and NPM1c mutants co-expressing wild-type p53 at 0.25 uM assessed as induction of gammaH2AX incubated for 24 hrs in combination with […] by immunolabeling method; format: functional, cell-based; summary of the method: as §1
K562 [24] = assay: Antiproliferative activity against human K562 cells assessed as decrease in cell viability after 96 hrs by WST-1 assay; format: functional, cell-based; summary of the method: as §4
OCI-AML-3 [25] = assay: Induction of DNA damage in human OCI-AML-3 cells harbouring DNMT3A-R882C and NPM1c mutants co-expressing wild-type p53 at 0.25 uM assessed as increase in PCNA labelling for 48 hrs by DAPI staining method; format: functional, cell-based
Raji [26] = assay: Induction of apoptosis in human Raji cells at 0.25 uM assessed as activation of caspase 3/7 measured after 24 hrs by Caspase-Glo 3/7 assay; format: functional, cell-based; summary of the method: as §5
OCI-AML-3 [27] = assay: Induction of apoptosis in human OCI-AML-3 cells harbouring DNMT3A-R882C and NPM1c mutants co-expressing wild-type p53 at 1 uM assessed as activation of caspase 8 measured after 24 hrs by Caspase-Glo 8 assay; format: functional, cell-based
Summary of the method: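 OCI-AML3 cells plated at 20,000 per well and treated for 24 h. Caspase 8 activation read as luminescent signal with the Caspase-Glo 8 kit; 1 µmol/L is the positive-control level used. Mean of at least three independent experiments ± SEM; Student's t-test, P < 0.05.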

OCI-AML-3 [28] = assay: Antiproliferative activity against human OCI-AML-3 cells harbouring DNMT3A-R882C and NPM1c mutants co-expressing wild-type p53 at 0.125 to 0.25 uM assessed as decrease in cell viability in combination of 1 to 5 uM nutlin-3 after 72 hrs by WST-1 assay; format: functional, cell-based; conditions: dose 0.125-0.25 µM; summary of the method: as §2

Compound: C[C@@H]1CN(CC(=O)Nc2ccc3c(c2)Cc2cccc(-c4cc(=O)cc(N5CCOCC5)o4)c2S3)C[C@H](C)O1.Cc1sc2c(c1C)C(c1ccc(Cl)cc1)=N[C@@H](CC(=O)OC(C)(C)C)c1nnc(C)n1-2
- Activity (OCI-AML-3 [1]): inactive

Compound: COc1ccc(C2=NC(c3ccc(Cl)cc3)C(c3ccc(Cl)cc3)N2C(=O)N2CCNC(=O)C2)c(OC(C)C)c1 (stereo unspecified)
- Activity (OCI-AML-3 [2]): inactive

Compound: Cc1sc2c(c1C)C(c1ccc(Cl)cc1)=N[C@@H](CC(=O)OC(C)(C)C)c1nnc(C)n1-2
- Activity (OCI-AML-3 [3]): Active
- Activity (OCI-AML-3 [4]): Active
- Activity (OCI-AML-3 [5]): Active
- Activity (OCI-AML-3 [6]): inactive
- Activity (OCI-AML-3 [7]): inactive
- pIC50 (Raji [8]): ~6.00
- pIC50 (OCI-AML-3 [9]; OCI-AML-3, 96 h): ~6.30
- Activity (OCI-AML-3 [10]): Active
- Activity (OCI-AML-3 [11]): Active
- Activity (OCI-AML-3 [12]): inactive
- Activity (OCI-AML-3 [13]): Active
- Activity (K562 [14]): inactive
- Activity (OCI-AML-3 [15]): 3.2%
- Activity (OCI-AML-3 [16]): Active
- Activity (OCI-AML-3 [17]): Active
- Activity (OCI-AML-3 [18]): inactive
- Activity (OCI-AML-3 [19]): Active
- Activity (OCI-AML-3 [20]): Active
- Activity (OCI-AML-3 [21]): inactive
- Activity (OCI-AML-3 [22]): Active
- Activity (OCI-AML-3 [23]): inactive
- pIC50 (K562 [24]; K562, 96 h): < 5.70
- Activity (OCI-AML-3 [25]): Active
- Activity (Raji [26]): Active

Compound: CC[C@@H]1C(=O)N(C)c2cnc(Nc3ccc(C(=O)NC4CCN(C)CC4)cc3OC)nc2N1C1CCCC1
- Activity (OCI-AML-3 [27]): Active

Compound: COc1ccc(C2=NC(c3ccc(Cl)cc3)C(c3ccc(Cl)cc3)N2C(=O)N2CCNC(=O)C2)c(OC(C)C)c1.Cc1sc2c(c1C)C(c1ccc(Cl)cc1)=N[C@@H](CC(=O)OC(C)(C)C)c1nnc(C)n1-2 (stereo unspecified)
- Activity (OCI-AML-3 [28]): Active

Compound: Cc1sc2c(c1C)C(c1ccc(Cl)cc1)=N[C@H](CC(=O)OC(C)(C)C)c1nnc(C)n1-2
- Activity (Raji [8]): inactive
- Activity (OCI-AML-3 [9]; dose 1.0 µM): inactive
- Activity (K562 [24]): inactive
